Activity calls are given as the source filed them. No cut-off for these calls is given here.
How the values were obtained:
Format in all cases: functional, cell-based
Details in all cases: Homo sapiens
[1] = test system: HL-60; test: Effect on apoptosis in HL60 cells assessed as caspase-3 activation at 5 uM by Western blot analysis
Outline: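 HL-60 cells exposed 2–6 h (also 30–90 min) to compound, ethanol vehicle (final EtOH 0.1%); cells pelleted, PBS-washed twice, lysed in urea/SDS/β-mercaptoethanol buffer, boiled 3 min, run on 14% SDS-PAGE, PVDF blot probed with rabbit polyclonal anti-caspase-3 and alkaline phosphatase-coupled goat anti-rabbit; pro- versus active caspase-3 bands read.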

[2] = test system: HL-60; test: Effect on apoptosis in HL60 cells assessed as mitochondrial cytochrome C release at 5 uM by Western blot analysis
Outline: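 HL-60 cells (6 × 10^6 cells/mL) treated for various periods, ethanol vehicle; PBS-washed, Dounce-homogenized in HEPES/KCl/EDTA/EGTA/DTT buffer with protease inhibitors; 1000g spin removes nuclei/heavy membranes, mitochondria-rich fraction pelleted, supernatant spun at 100,000g for cytosol; both fractions immunoblotted with anti-cytochrome c.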

[3] = test system: HL-60; test: Induction of apoptosis in HL60 cells assessed as DNA fragmentation at 5uM
Outline: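 HL-60 cells (2 × 10^6 cells/2 mL) exposed for various periods, ethanol vehicle; lysed in Tris/EDTA/0.5% Triton X-100, soluble lysate treated with RNase A (0.2 mg/mL, 1 h, 37 °C) then proteinase K (0.2 mg/mL, 50 °C, 30 min); DNA isopropanol-precipitated overnight at −20 °C, run on 2.0% agarose at 50 V, ethidium bromide stained, UV visualized.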

[4] = test system: HL-60; test: Antileukemic effect against HL60 cells assessed as cell survival at 1 uM after 6 hrs by MTT assay relative to C2-Cer
Outline: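 Serum-free RPMI 1640 HL-60 suspension (0.4–1 × 10^6 cells/mL after two washes), […] per well; compounds added from ethanol stocks (1–20 mM), final EtOH 0.1%, vehicle control 0.1% EtOH; 6 h exposure; MTT (10 µL of 5 mg/mL) added 2 h before end; formazan dissolved with 0.04 M HCl in isopropanol.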

SMILES	Activity [1]	Activity [2]	Activity [3]	Activity [4]
CCCCCCCCCCCCC/C=C/C(=O)[C@H](CO)NC(C)=O	Active	Active	Active	Active
CCCCCCCCCCC/C=C/C=C/C(=O)[C@H](CO)NC(C)=O	Active	Active		inactive
CCCCCCCCCCCCC/C=C/C(=O)[C@H](COC)NC(C)=O	Active	Active	Active	Active
